These results are taken from ChEMBL document CHEMBL5143677, “Small molecule NSAID derivatives for impairing powerhouse in cancer cells” (Bioorg Med Chem, 2022).

pIC50: −log10 of the molar value. Active and inactive are the calls of the source. No cut-off for these calls is given here.

For data set [1], the system named is MCF7. The experiment in a line: Cytotoxicity against human MCF7 cells assessed as reduction in cell viability measured after 24 hrs by MTT assay. Type of data set: functional, cell-based. The following applies: MCF7, 24 h. A general note: Tetrazolium assays rely on reduction of a dye to a coloured formazan, in cell work by metabolically active cells.
Data set [2] can be described thus: Cytotoxicity against human RPE-1 cells assessed as reduction in cell viability measured after 24 hrs by MTT assay. In kind it is toxicity, cell-based. As to conditions: RPE-1 cells (TERT-RPE1).
Data set [3] relates to MCF7. Nature of the data set: Induction of mitochondrial outer membrane damage in human MCF7 cells assessed as increase in mitochondrial depolarization by measuring increase in green fluorescence measured after 24 hrs by JC1 dye based confocal microscopy. In kind it is cell-based. In a few lines: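 MCF7 cells treated 24 h, then incubated with JC1 (green monomer emission 525 nm, red aggregate 590 nm); confocal imaging, depolarization expressed as J-monomer:J-aggregate ratio versus non-treated control.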

The subject of data set [4] is MCF7. Nature of the data set: Induction of mitochondrial outer membrane damage in human MCF7 cells assessed as morphological changes by measuring elongated mitochondria at IC50 measured after 24 hrs by mitotracker red based confocal microscopy. Type of data set: cell-based.
Data set [5] deals with MCF7. Nature of the data set: Induction of mitochondrial outer membrane damage in human MCF7 cells assessed as morphological changes by measuring appearance of threadlike structure at IC50 measured after 24 hrs by mitotracker red based confocal microscopy. Type of data set: cell-based.
Data set [6] deals with MCF7. Nature of the data set: Induction of mitochondrial outer membrane damage in human MCF7 cells assessed as increase in mitochondrial depolarization by measuring reduction in red fluorescence measured after 24 hrs by TMRM dye based confocal microscopy. Type of data set: cell-based. In outline: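 Mitochondrial damage probe: after 24 h exposure MCF7 cells loaded with TMRM, which stains undamaged mitochondria and is effluxed after damage; red fluorescence read by confocal microscopy against non-treated cells.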

For data set [7], the system named is MCF7. Nature of the data set: Induction of ROS generation in human MCF7 cells assessed as increase in green fluorescence measured after 24 hrs by H2DCFDA dye based confocal microscopy relative to control. In kind it is functional. In outline:
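After 24 h treatment, MCF7 cells stained with H2DCFDA, which reacts with sub-cellular ROS to give green fluorescent DCF; imaged by confocal microscopy; green signal expressed as fold over non-treated control cells.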

For data set [8], the system named is MCF7. Nature of the data set: Induction of apoptosis in human MCF7 cells assessed as reduction in Bcl-2 expression measured after 24 hrs by Western blot analysis. Type of data set: functional, cell-based. In outline: (§1)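 MCF7 cells treated 24 h; whole-cell proteins separated by gel electrophoresis and Bcl-2 and caspase-3 detected by Western blot, compared with control cells.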

The test system of data set [9] is MCF7. Nature of the data set: Induction of apoptosis in human MCF7 cells assessed as reduction in caspase-3 expression measured after 24 hrs by Western blot analysis. Type of data set: functional, cell-based. In a few lines:
as §1
On the technique in general: Immunoblotting shows a protein as a band on a membrane.

Data set [10] concerns MCF7. Nature of the data set: Induction of mitochondrial outer membrane damage in human MCF7 cells assessed as morphological changes by measuring appearance of fragmented punctate structure at IC50 measured after 24 hrs by mitotracker red based confocal microscopy. In kind it is cell-based.
Data set [11] deals with MCF7. The experiment in a line: Induction of ROS generation in human MCF7 cells assessed as increase in red fluorescence at IC50 measured after 24 hrs by MitoSox dye based confocal microscopy. In kind it is functional, cell-based. In outline: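 MCF7 cells exposed 24 h, then stained with MitoSox, which gives red fluorescence with sub-cellular superoxide; signal compared with non-treated control cells by confocal microscopy.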

The subject of data set [12] is MCF7. The experiment in a line: Induction of apoptosis in human MCF7 cells assessed as increase in red fluorescence at IC50 measured after 24 hrs by propidium iodide staining based confocal laser scanning microscopy. In kind it is functional, cell-based. In outline: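 Following 24 h treatment, MCF7 cells incubated with propidium iodide, which binds DNA of apoptotic and necrotic cells; red fluorescence read by confocal microscopy against non-treated cells.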

As to `COc1ccc([P+](CCCCCOC(=O)C(C)c2ccc(CC(C)C)cc2)(c2ccc(OC)cc2)c2ccc(OC)cc2)cc1` (stereo not drawn), the pIC50 in the data set with MCF7 [1] is 4.49. The IC50 at 24 h in [2] was greater than 40 µM.
For the compound `CC(C)Cc1ccc(C(C)C(=O)OCCCCC[P+](c2ccc(F)cc2)(c2ccc(F)cc2)c2ccc(F)cc2)cc1` (stereo not drawn), the pIC50 with MCF7 [1] is less than 4.30. The 50% inhibitory concentration (IC50) at 24 h in data set [2] came out at 35 µM.
The corresponding values for `Cc1ccc([P+](CCCCCOC(=O)C(C)c2ccc(CC(C)C)cc2)(c2ccc(C)cc2)c2ccc(C)cc2)cc1` (stereo not drawn) are 4.59 and greater than 40 µM.
Taken in the same sequence, the figures for `COc1ccc2c(c1)c(CC(=O)OCCCCC[P+](c1ccc(C)cc1)(c1ccc(C)cc1)c1ccc(C)cc1)c(C)n2C(=O)c1ccc(Cl)cc1` were 5.24 and 10.2 µM.
In the case of `COc1ccc2c(c1)c(CC(=O)O)c(C)n2C(=O)c1ccc(Cl)cc1` [INDOMETHACIN], the pIC50 in the data set with MCF7 [1] was less than 4.30. Besides, the IC50 at 24 h in data set [2] is greater than 40 µM. The outcome with MCF7 [3], in the data set on MCF7 [4], with MCF7 [5], in the data set on MCF7 [6], in the data set on MCF7 [8] and in the data set on MCF7 [9] was Active. The “fold change (FC)” value in the data set on MCF7 [7] was 2.4.
As for `COc1ccc([P+](CCCCCOC(=O)Cc2c(C)n(C(=O)c3ccc(Cl)cc3)c3ccc(OC)cc23)(c2ccc(OC)cc2)c2ccc(OC)cc2)cc1`, the negative logarithm of the IC50 (pIC50) in the data set with MCF7 [1] is 5.35. Further, in data set [2], the IC50 at 24 h came out at 35.2 µM.
Take `COc1ccc2c(c1)c(CC(=O)OCCCCC[P+](c1ccc(F)cc1)(c1ccc(F)cc1)c1ccc(F)cc1)c(C)n2C(=O)c1ccc(Cl)cc1`: the pIC50 with MCF7 [1] was 4.59. For the same compound, the half-inhibitory concentration (IC50) at 24 h in [2] was 11.2 µM.
As for `CC(C)Cc1ccc(C(C)C(=O)OCCCCC[P+](c2ccccc2)(c2ccccc2)c2ccccc2)cc1` (stereo not drawn), the pIC50 with MCF7 [1] is 4.99. Further, the half-inhibitory concentration (IC50) at 24 h in data set [2] is greater than 40 µM. Also, the result in the data set on MCF7 [3], with MCF7 [10], in the data set with MCF7 [6], in the data set on MCF7 [11], with MCF7 [12] and with MCF7 [8] was Active. Also, the outcome with MCF7 [9] was Active. Besides, the “fold change (FC)” value in the data set with MCF7 [7] worked out at 3.2.
In the case of `CC(C)Cc1ccc(C(C)C(=O)O)cc1` (stereo not drawn) [IBUPROFEN], the negative logarithm of the IC50 (pIC50) in the data set on MCF7 [1] was less than 4.30. The IC50 at 24 h in data set [2] is greater than 40 µM. For the same compound, the result in the data set with MCF7 [3], in the data set on MCF7 [4], in the data set on MCF7 [5] and in the data set with MCF7 [6] was Active. Moreover, in the data set with MCF7 [7], the “fold change (FC)” value stood at 1.3.
Consider `COc1ccc2c(c1)c(CC(=O)OCCCCC[P+](c1ccccc1)(c1ccccc1)c1ccccc1)c(C)n2C(=O)c1ccc(Cl)cc1`, for which the pIC50 in the data set with MCF7 [1] was 6.00. Also, the IC50 at 24 h in data set [2] amounted to 22 µM. The outcome in the data set with MCF7 [3], in the data set on MCF7 [10], with MCF7 [6], with MCF7 [11], in the data set with MCF7 [12] and with MCF7 [8] was Active. In the data set with MCF7 [9], the result was Active. Further, the “fold change (FC)” value in the data set with MCF7 [7] came to 2.4.

One may read the pIC50 as the IC50 on a negative log10 scale, so that one unit is a factor of ten. A word on the IC50: it is the concentration needed to halve the response being measured.
